# From PubChem
# The sample as a whole holds a higher share of hits than the screen did.
# INS-1E ATP HTS: protection of INS-1E cells from cytokine death, primary screen, ATP luminescence, single point; AID 488910, 2010; protection from cytokine-induced ATP loss, % at 10 µM; INS-1E cytokine-induced death, 48 h; normalised: neutral wells 0, positive control 100; 0.1% of 20,000 active;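 active = mean replicate protection from cytokine-induced ATP loss at least 50% and at least 75% of replicates each reaching 50%; inconclusive = meets only one of the two criteria, mean or replicate share; inactive = fails both the mean and replicate share criteria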
#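 Test system: INS-1E rat cells | Quantity: 8000 cells per well | Medium: Phenol-red-free RPMI with 5% fetal bovine serum | Reagent: Cytokine cocktail of IFN-γ, TNF-α and IL-1β | Doses: One compound concentration, pin transfer | Timing: 48 h co-treatment, 10 min post-lysis read | Technique: Luminescent ATP assay (CellTiter-Glo)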
# A1 apoptosis 2: A1 inhibitors via caspase activation, primary screen, cell-based, luminescence, HTS, two replicates; caspase activation, % (test concentration not listed); MEF A1-2A-BIM cells, caspase-Glo luminescence, 3 h; percent of clofoctol response, DMSO zero; 24,000 tested, under 10 active; in the data active = caspase activation above about 5.9%; inconclusive = no clear call, values can overlap the other calls; inactive = below about 2.2%
#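 Material: mouse embryonic fibroblasts co-expressing A1 and BIM (A1-2A-BIM), primed for A1 dependence / Quantity: 2500 cells/well / Buffer or medium: RPMI-1640 growth medium with 10% FBS / Doses: 50 nL compound per well, pinned / Schedule: 3 h compound exposure at 37 °C / Signal: Caspase-Glo luminescence (DEVD substrate) / Measure: Caspase-3/7 activation, seen as rise in luminescence signal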
# T cruzi HTS: inhibitors of intracellular Trypanosoma cruzi, primary screen, cell-based, plate reader, single point, set 2; 4.9% of 22,000 active; intracellular Trypanosoma cruzi in host cells; AID 651903, 2012; activity score (inhibition), % at 5.01 µM; in the data active = activity score above about 55%; inconclusive = no clear call, values can overlap the other calls;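 also: parasites and compound incubated about four days before reading; 0% = median of neutral control wells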
# The depositor's hits bear a star; ? = inconclusive; · = not tested or not shown.
SMILES,INS-1E ATP HTS,A1 apoptosis 2,T cruzi HTS
C[C@H](CO)N1C[C@H](C)[C@H](CN(C)Cc2ccc(C(=O)Nc3ccccc3N)cc2)Oc2c(NC(=O)Nc3ccc(F)cc3)cccc2C1=O,-8,-2,51
C[C@@H]1CCCCO[C@H](CN(C)Cc2ccc(Cl)c(Cl)c2)[C@@H](C)CN([C@H](C)CO)C(=O)c2cc(NS(=O)(=O)c3cccs3)ccc2O1,-24,·,17
C[C@@H]1CCCCO[C@H](CN(C)Cc2ccc(C(F)(F)F)cc2)[C@@H](C)CN([C@H](C)CO)C(=O)c2cc(NS(=O)(=O)c3ccc(F)cc3)ccc2O1,-10,0,56*
CC(C)(C)OC(=O)NC1(/C=N/NC(=O)CCCCC(=O)NO)CCCC1,-2,1,9
C[C@@H]1CN([C@H](C)CO)C(=O)Cc2cc(NS(=O)(=O)c3ccc(F)cc3)ccc2O[C@@H]1CN(C)Cc1ccc(Oc2ccccc2)cc1,-32,0,69*
C=C[C@@H](COC(C)=O)NS(=O)(=O)c1ccc(Br)cc1,·,0,·
COc1ccc(S(=O)(=O)Nc2ccc3c(c2)CC(=O)N([C@@H](C)CO)C[C@@H](C)[C@@H](CN(C)Cc2ccc(C(F)(F)F)cc2)O3)cc1,-26,-1,80*
C[C@@H]1CCCCO[C@H](CN(C)S(=O)(=O)c2ccc(F)cc2)[C@@H](C)CN([C@H](C)CO)C(=O)c2cc(NC(=O)Nc3ccc(C(F)(F)F)cc3)ccc2O1,-36,0,64*
C[C@@H]1CN([C@H](C)CO)C(=O)c2cc(N(C)C)ccc2O[C@H]1CN(C)Cc1ccc(C(=O)Nc2ccccc2N)cc1,31,·,63*
C[C@@H]1CN([C@@H](C)CO)C(=O)Cc2cc(NS(=O)(=O)c3ccc(F)cc3)ccc2O[C@H]1CN(C)Cc1ccc(Oc2ccccc2)cc1,·,1,·
C[C@H]1CN([C@@H](C)CO)C(=O)c2cccc(NC(=O)Nc3ccc(F)cc3)c2O[C@@H]1CN(C)Cc1ccc(C(=O)Nc2ccccc2N)cc1,4,0,67*
CCOc1ncnc2ccc(Br)cc12,·,1,·
C[C@H](CO)N1C[C@H](C)[C@H](CN(C)Cc2ccc(C(=O)Nc3ccccc3N)cc2)Oc2ccc(N(C)C)cc2C1=O,40,0,39
Cc1noc(C)c1S(=O)(=O)Nc1ccc2c(c1)C(=O)N([C@H](C)CO)C[C@H](C)[C@H](CN(C)Cc1ccc(C(=O)Nc3ccccc3N)cc1)O2,13,·,79*
Cc1noc(C)c1S(=O)(=O)N(C)C[C@H]1Oc2ccc(NC(=O)Nc3ccc(C(F)(F)F)cc3)cc2CC(=O)N([C@H](C)CO)C[C@@H]1C,·,1,·
C[C@@H]1CN([C@@H](C)CO)C(=O)c2cccc(NC(=O)c3ccncc3)c2O[C@H]1CN(C)S(=O)(=O)c1ccccc1,14,·,-34
C=CCNC(=O)[C@H]1[C@@H]2C(=O)O[C@@H](c3ccccc3)[C@@H](c3ccccc3)N2[C@@H](c2ccccc2OCCO)[C@]12C(=O)N(C(=O)OCCOC)c1ccc(C#CCC(C(=O)OC)C(=O)OC)cc12,·,0,·
C=CCN1C(=S)N[C@@H]2c3ccccc3O[C@@]1(C)[C@@H]2CO,·,1,·
C[C@H](CO)N1C[C@H](C)[C@H](CN(C)Cc2ccc(C(F)(F)F)cc2)Oc2ccc(NS(=O)(=O)c3cccs3)cc2C1=O,-14,·,58*
COC(=O)C(CC#Cc1ccc2c(c1)[C@]1(C(=O)N2)[C@H](C(N)=O)[C@H]2C(=O)O[C@H](c3ccccc3)[C@H](c3ccccc3)N2[C@@H]1c1ccccc1OCCO)C(=O)OC,·,0,·
C[C@@H]1CN([C@H](C)CO)C(=O)Cc2cc(NC(=O)Nc3ccc(F)cc3)ccc2O[C@@H]1CN(C)Cc1ccc(-c2ccccc2)cc1,-29,·,61*
C[C@H](CO)N1C[C@H](C)[C@@H](CN(C)Cc2ccccc2)Oc2ccc(NS(=O)(=O)c3ccc(Cl)cc3)cc2CC1=O,·,-1,·
C[C@@H]1CN([C@H](C)CO)C(=O)Cc2cc(NS(=O)(=O)c3ccc(F)cc3)ccc2O[C@H]1CN(C)Cc1ccc(Oc2ccccc2)cc1,-45,-1,66*
C[C@@H]1CN([C@@H](C)CO)C(=O)Cc2cc(NS(=O)(=O)c3ccc(F)cc3)ccc2O[C@@H]1CN(C)Cc1ccc(Oc2ccccc2)cc1,-25,·,75*
C[C@H]1CN([C@@H](C)CO)C(=O)c2cc(NS(=O)(=O)c3ccc(Cl)cc3)ccc2O[C@H]1CN(C)S(=O)(=O)c1ccc(Cl)cc1,·,·,44*
SMILES,INS-1E ATP HTS,A1 apoptosis 2,T cruzi HTS
CCCCCCC/C=N/NC(=O)CCCCCCC(=O)O,-2,·,-7
C[C@@H]1CCCCO[C@@H](CN(C)C(=O)C2CCCCC2)[C@@H](C)CN([C@H](C)CO)C(=O)c2cc(NC(=O)C3CCCCC3)ccc2O1,0,0,8
COc1ccc(S(=O)(=O)Nc2ccc3c(c2)CC(=O)N([C@H](C)CO)C[C@@H](C)[C@H](CN(C)S(=O)(=O)c2ccc(Cl)cc2)O3)cc1,-1,·,-8
C[C@@H]1CN([C@@H](C)CO)C(=O)c2cccc(NC(=O)c3nc4ccccc4s3)c2O[C@@H]1CN(C)S(=O)(=O)c1ccc(Cl)cc1,-58,-1,55
COC(=O)C(CC#Cc1ccc2c(c1)[C@]1(C(=O)N2)[C@H](C(N)=O)[C@H]2C(=O)O[C@H](c3ccccc3)[C@H](c3ccccc3)N2[C@@H]1c1ccc(O)cc1)C(=O)OC,·,0,·
C[C@@H]1CCCCO[C@H](CN(C)CC2CCCCC2)[C@H](C)CN([C@H](C)CO)C(=O)c2cc(NC(=O)Nc3ccc(C(F)(F)F)cc3)ccc2O1,·,2,·
C[C@H]1CN([C@@H](C)CO)C(=O)c2cc(NC(=O)Nc3ccc(C(F)(F)F)cc3)ccc2O[C@@H]1CN(C)Cc1ccc(C(F)(F)F)cc1,·,?,72*
C[C@H](CO)N1C[C@H](C)[C@@H](CN(C)Cc2ccc(Oc3ccccc3)cc2)Oc2c(NC(=O)c3ccc(-c4nccs4)cc3)cccc2C1=O,-17,0,67*
O=C(CCCCCCC(=O)Nc1ccccc1O)N/N=C/c1ccoc1,4,·,-3
NC(=O)NCC#Cc1ccc2c(c1)[C@]1(C(=O)N2)[C@H](C(=O)N2CCCCCCC2)[C@H]2C(=O)O[C@H](c3ccccc3)[C@H](c3ccccc3)N2[C@@H]1c1ccccc1OCCO,·,1,·
Cc1ccc(S(=O)(=O)Nc2ccc3c(c2)C(=O)N([C@@H](C)CO)C[C@H](C)[C@H](CN(C)Cc2ccc(C(=O)O)cc2)O3)cc1,8,·,-19
O=C(N/N=C/c1ccc(-c2ccccc2)cc1)c1ccccn1,-25,·,-21
COc1ccc(CN(C)C[C@@H]2Oc3ccc(NS(=O)(=O)c4ccc(Cl)cc4)cc3CC(=O)N([C@@H](C)CO)C[C@@H]2C)cc1,2,0,3
C[C@H]1CN([C@@H](C)CO)C(=O)c2cccc(NS(=O)(=O)c3ccccc3)c2O[C@H]1CN(C)CC1CC1,0,-1,-3
CNC[C@@H]1Oc2ccc(NS(=O)(=O)c3ccc(F)cc3)cc2CC(=O)N([C@@H](C)CO)C[C@@H]1C,0,·,-10
COc1ccc(S(=O)(=O)N(C)C[C@@H]2Oc3ccc(NS(=O)(=O)c4ccc(C)cc4)cc3CC(=O)N([C@@H](C)CO)C[C@@H]2C)cc1,9,·,-4
